Reference: ChEMBL document CHEMBL1156019, “Synthesis and small-animal positron emission tomography evaluation of [11C]-elacridar as a radiotracer to assess the distribution of P-glycoprotein at the blood-brain barrier” (J Med Chem, 2009)
Values belong to the compound of their own block, whether it stands above or below them.

Experiments:
[1] = test system: Brain; assay: Biodistribution in naive rat brain assessed per gram of tissue at 118 +/- 40 MBq, iv after 18 mins by positron emission tomography; type: ADME, organism-based; conditions: in vivo, 0.3 h
How it was run: (§1)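 Naïve rats under 1.5-2% isoflurane with femoral artery and vein catheters; [11C]-tracer 118±40 MBq i.v. bolus over ~30 s; dynamic microPET. Scan 1: unlabeled compound 5 mg/kg i.v. at 60 min, then 90 min more acquisition; scan 2 given 2 h after unlabeled dose. Whole-brain TACs as %ID/g; arterial blood sampled serially and gamma counted. n=3, mean ± SD.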

[2] = test system: Brain; assay: Biodistribution in naive rat brain assessed per gram of tissue at 118 +/- 40 MBq, iv after 0.6 mins by positron emission tomography; type: ADME, organism-based; conditions: in vivo, 0.01 h; how it was run: as §1
[3] = Ratio of drug level in wild type mouse brain to naive rat brain; type: ADME, tissue-based; conditions: in vivo
How it was run: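 Whole-brain %ID/g at 18 min after i.v. [11C]-1, from dynamic PET. Wild-type female FVB mice received 42±6 MBq via tail vein. Naive rats (baseline scan, before any unlabeled compound) received 118±40 MBq via femoral vein catheter. Both groups under isoflurane; n=3 each.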

[4] = test system: Blood; assay: Biodistribution in naive rat blood assessed per gram of tissue at 118 +/- 40 MBq, iv after 20 mins by gamma counting; type: ADME, organism-based; conditions: in vivo; how it was run: as §1
[5] = test system: Brain; assay: Ratio of drug level in Mdr1a/b knockout mouse brain to wild type mouse brain; type: ADME, tissue-based; conditions: in vivo
How it was run: (§2)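 Wild-type FVB, Mdr1a/b(-/-) and Bcrp1(-/-) female mice (25-30 g), isoflurane-anesthetized and kept warm. [11C]-1 42±6 MBq i.v. bolus via tail vein, with a 60-min dynamic microPET scan started at injection. Whole-brain %ID/g read from time-activity curves at 18 min; knockout/wild-type ratios taken at 18 min; n=3; two-tailed unpaired t-test.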

[6] = test system: Brain; assay: Ratio of drug level in Bcrp1 knockout mouse brain to wild type mouse brain; type: ADME, tissue-based; conditions: in vivo; how it was run: as §2
[7] = test system: Brain; assay: Biodistribution in wild type mouse brain assessed per gram of tissue, iv after 18 mins; conditions: in vivo, 0.3 h
[8] = test system: Brain; assay: Biodistribution in Bcrp1 knockout mouse brain assessed per gram of tissue, iv after 18 mins; conditions: in vivo, 0.3 h
[9] = test system: Brain; assay: Biodistribution in Mdr1a/b knockout mouse brain assessed per gram of tissue, iv after 18 mins; conditions: in vivo, 0.3 h
[10] = test system: Blood; assay: Biodistribution in wild type mouse blood assessed per gram of tissue at 42 +/- 6 MBq, iv after 20 mins by gamma counting; conditions: in vivo
[11] = test system: Blood; assay: Biodistribution in Bcrp1 knockout mouse blood assessed per gram of tissue at 42 +/- 6 MBq, iv after 20 mins by gamma counting; conditions: in vivo
[12] = test system: Blood; assay: Biodistribution in Mdr1a/b knockout mouse blood assessed per gram of tissue at 42 +/- 6 MBq, iv after 20 mins by gamma counting; conditions: in vivo
[13] = test system: Brain; assay: Biodistribution in naive rat brain assessed per gram of tissue at 118 +/- 40 MBq, iv after 130 mins by positron emission tomography; type: ADME, organism-based; conditions: in vivo; how it was run: as §1
[14] = test system: Brain; assay: Biodistribution in naive rat brain assessed per gram of tissue at 118 +/- 40 MBq, iv administered 2 hrs after unlabeled elacridar infusion measured after 18 mins by positron emission tomography; type: ADME, organism-based; conditions: in vivo, 0.3 h; how it was run: as §1
[15] = test system: Brain; assay: Ratio of drug level in naive rat brain at 118 +/- 40 MBq, iv administered 2 hrs after unlabeled elacridar infusion to drug level in naive rat brain at 118 +/- 40 MBq, iv administered before unlabeled elacridar infusion; type: ADME, organism-based; conditions: in vivo
How it was run: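 Naive rats under isoflurane with femoral artery and vein catheters; n=3. Scan 1: [11C]-1 118±40 MBq i.v. bolus over about 30 s, then dynamic PET. At 60 min, unlabeled 1 (5 mg/kg) i.v. over about 20 s, then 90 min more imaging. Scan 2 run 2 h after unlabeled dose. Whole-brain %ID/g at 18 min compared as scan 2/scan 1; two-tailed paired t-test.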

[16] = Inhibition of P-gp-mediated [3H]daunorubicin transport in Wistar rat hepatocytes by scintillation counting; type: cell-based; conditions: hepatocyte
[17] = species on record: Rattus norvegicus; conditions: Sprague-Dawley, 10 M
[18] = test system: Caco-2; assay: Ratio of permeability from basolateral to apical side over apical to basolateral side in human Caco-2 cells
[19] = test system: Brain; assay: Biodistribution of rat brain at 20 MBq, iv after 30 mins post-injection in presence of cyclosporine A treated before compound infusion relative to basal level; type: ADME, organism-based; conditions: in vivo, 0.5 h

Drug uptake [1]: 0.07 %ID
Drug uptake [2]: 0.23 %ID
Ratio [3]: 10
Drug uptake [4]: 0.02 %ID
Ratio [5]: 2.5
Ratio [6]: 1.3
Drug uptake [7]: 0.72 %ID
Drug uptake [8]: 0.9 %ID
Drug uptake [9]: 1.8 %ID
Drug uptake [10]: 0.97 %ID
Drug uptake [11]: 0.89 %ID
Drug uptake [12]: 0.64 %ID
SMILES: COc1cc2c(cc1OC)CN(CCc1ccc(NC(=O)c3cccc4c(=O)c5cccc(O[11CH3])c5[nH]c34)cc1)CC2

Drug uptake [13]: 0.28 %ID
Drug uptake [14]: 0.4 %ID
Ratio [15]: 5.4
Ki [16]: 35 nM
inhibition [17]: 63%
Ratio [18]: < 2
SMILES: COc1cc2c(cc1OC)CN(CCc1ccc(NC(=O)c3cccc4c(=O)c5cccc(OC)c5[nH]c34)cc1)CC2

fold change (FC) [19]: 6
SMILES: [11CH3]OC(=O)c1cnc2n1CCc1ccccc1C2=C1CCN(CCc2ccc(OCc3ccc4ccccc4n3)cc2)CC1
